High-throughput results as filed in PubChem.
Shown are actives, neighbours in structure and some others; about 6.4% of the full set was active somewhere.
H69AR growth 86K – growth inhibitors of human H69AR lung tumor cells; H69AR lung tumor viability, ATP luminescence, 72 h; stronger effect = lower value; viability, % at 10 µM; hit rate 6% among 85,000; AID 598;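 active = viability at or below 40%; inactive = viability above 40%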;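 also: multidrug resistant small cell line overexpressing MRP-1 efflux transporter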
Jurkat tox 60K – reduces viability or proliferation of Jurkat cells. Jurkat E6.1 viability, ATP luminescence, 48 h. inhibition, % at 4 µM. hit rate 1.2% among 56,000;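 active = inhibition above the mean inhibition of all tested compounds plus 3 SD, cut at about 28% in these data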
E coli WT exp – blocks growth of wild type E. coli BW25113; hit rate 0.15% among 98,000; AID 710; OD600 absorbance; growth inhibition, % at 100 µM;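 active = growth inhibition above about 50% at one test dose, limit read from the data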;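 also: growth measured after 20 h incubation at 37 °C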
tolC growth inh – blocks growth of E. coli BW25113 tolC mutant. OD615. growth inhibition, % at 10 µM (by protocol). hit rate 2.2% among 65,000. AID 573;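 active = growth inhibition at or above a cutoff equal to the mean over every tested compound plus 3 SD, cut at about 60% in these data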;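 also: growth measured after 20 h incubation at 37 °C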
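test system = E. coli BW25113 ΔtolC::kan bacteria | medium = LB with kanamycin 50 µg/mL | signal = OD at 615 nm | schedule = 37 °C, 20 h exposure | evaluation = % inhibition of E. coli growth | compound dosing = one dose of 10 µM final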
HUVEC inhibit – human endothelial cell proliferation inhibition. HUVEC proliferation, CellTiter-Glo luminescence, 72 h; stronger effect = lower value. viability, % at 10 µM (by protocol). hit rate 1.1% among 86,000. AID 648;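 active = viability at or below 30%; inactive = viability above 30%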
Fibroblast inh – blocks proliferation of human lung fibroblasts | LL 47 human lung fibroblast viability, ATP luminescence; stronger effect = lower value | viability, % at 10 µM | hit rate 1.1% among 85,000 | AID 719;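 active = viability at or below 50% in the single dose screen; inactive = viability above 50%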;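 also: compound exposure lasted 72 h before the ATP readout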
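Material: human lung fibroblast line LL 47, low passage; Evaluation: viability percentage against median untreated-cell control; Buffer or medium: 15% FBS in IMEM; Incubation: 72 h compound exposure at 37 °C after overnight plating; Dosing: 0.1% DMSO in all compound wells; Measured by: CellTiter-Glo luminescence.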
Hits are given with their value.

`Cc1onc(-c2ccccc2)c1C(=O)Nc1sc2c(c1C(N)=O)CCC2` gave H69AR growth 86K 34, E coli WT exp inactive, tolC growth inh inactive, HUVEC inhibit inactive and Fibroblast inh inactive.
For O=C(/C=C/NNC(=O)c1cccc(Br)c1)c1cccc(Br)c1 the results were H69AR growth 86K inactive, E coli WT exp inactive, HUVEC inhibit inactive and Fibroblast inh inactive.
`COc1ccc(-c2cc(C(F)(F)F)nc(SCC(=O)Nc3cc(C)on3)n2)cc1` gave H69AR growth 86K inactive, Jurkat tox 60K inactive, E coli WT exp inactive, tolC growth inh inactive, HUVEC inhibit inactive and Fibroblast inh inactive.
`COc1cccc(NC(=O)NC2(C(F)(F)F)Oc3ccccc3O2)c1` gave H69AR growth 86K 23, tolC growth inh inactive, HUVEC inhibit inactive and Fibroblast inh inactive.
CN1CCc2c(sc3c2c(=O)n(-c2ccccc2)c2n[nH]c(=S)n32)C1 was read as E coli WT exp inactive.
Screening COc1ccc(-c2nc(C#N)c(N3CCC(C(N)=O)CC3)o2)cc1 returned H69AR growth 86K inactive, E coli WT exp inactive, HUVEC inhibit inactive and Fibroblast inh inactive.
For CCOC(=O)c1ccc(N2C(=O)C3C(C2=O)C(C(=O)c2ccc(Cl)cc2)N2CCCC32)cc1 (stereo not drawn) the results were H69AR growth 86K inactive, Jurkat tox 60K inactive, E coli WT exp inactive, tolC growth inh inactive, HUVEC inhibit inactive and Fibroblast inh inactive.
`CC(C)(C)c1ccc(S(=O)(=O)N2CCC(c3nc4ccc(Cl)cc4[nH]3)CC2)cc1` gave H69AR growth 86K 35, HUVEC inhibit inactive and Fibroblast inh inactive.
For COc1ccc(CCNc2ncnc3c2oc2ccccc23)cc1OC the results were H69AR growth 86K inactive, Jurkat tox 60K 83.8, E coli WT exp inactive, tolC growth inh inactive, HUVEC inhibit inactive and Fibroblast inh inactive.
CC1CCN(C(=O)c2ccc(COc3ccccc3Cl)o2)CC1 was read as H69AR growth 86K inactive, Jurkat tox 60K inactive, E coli WT exp inactive, tolC growth inh 87, HUVEC inhibit inactive and Fibroblast inh inactive.
`CCCCn1nc(NC(=O)c2cccs2)c2cc3cc(OC)ccc3nc21` gave H69AR growth 86K inactive, Jurkat tox 60K inactive, E coli WT exp inactive, tolC growth inh 63, HUVEC inhibit inactive and Fibroblast inh inactive.
For CC(=O)OC(C(=O)NC1CCCCC1)c1ccc(C#N)cc1 (stereo not drawn) the results were H69AR growth 86K inactive, Jurkat tox 60K inactive, E coli WT exp inactive, tolC growth inh inactive, HUVEC inhibit inactive and Fibroblast inh inactive.
For O=C(CCCCn1c(=O)c2ccccc2n(Cc2ccc(F)cc2Cl)c1=O)NCc1ccco1 the results were H69AR growth 86K 24, E coli WT exp inactive, tolC growth inh inactive, HUVEC inhibit inactive and Fibroblast inh inactive.
Screening CSc1nc2ccc(NC(=O)C3CC(=O)N(Cc4ccccc4)C3)cc2s1 (stereo not drawn) returned H69AR growth 86K inactive, E coli WT exp inactive, HUVEC inhibit inactive and Fibroblast inh inactive.
`CCCCn1nc(NC(=O)c2cccs2)c2cc3ccccc3nc21` gave H69AR growth 86K inactive, E coli WT exp inactive, tolC growth inh 91, HUVEC inhibit inactive and Fibroblast inh inactive.
Screening Cc1cc(NC(=O)CN2CCN(c3ccccc3F)CC2)nc2c1c(=O)oc1ccccc12 returned H69AR growth 86K 34.3, Jurkat tox 60K inactive, tolC growth inh inactive, HUVEC inhibit inactive and Fibroblast inh inactive.
Screening COc1ccc(C2SCCN2S(=O)(=O)c2ccc(F)cc2)cc1OC (stereo not drawn) returned H69AR growth 86K inactive, Jurkat tox 60K inactive, E coli WT exp inactive, tolC growth inh inactive, HUVEC inhibit inactive and Fibroblast inh inactive.
For Cc1ccc(OCC(=O)Nc2cccc(-c3nnc(-c4ccccc4)o3)c2)c(C)c1 the results were H69AR growth 86K inactive, HUVEC inhibit inactive and Fibroblast inh inactive.
`Nc1[nH]n2c(=O)c3c(nc2c1N=Nc1ccc(Cl)cc1)CCCC3` gave E coli WT exp inactive.
CCOc1ccccc1NC(=O)CSc1nnnn1-c1ccc(C(=O)OC)cc1 was read as H69AR growth 86K inactive, Jurkat tox 60K inactive, E coli WT exp inactive, tolC growth inh inactive, HUVEC inhibit inactive and Fibroblast inh inactive.
`CCOC(=O)c1ccc(NC(=O)CSc2nc(SC)ns2)cc1` gave H69AR growth 86K inactive, Jurkat tox 60K inactive, E coli WT exp inactive, tolC growth inh 100.0, HUVEC inhibit inactive and Fibroblast inh inactive.
COc1ccc(CCn2c(=S)[nH]c3cc(C(=O)NCc4ccco4)ccc3c2=O)cc1OC was read as H69AR growth 86K 4.4, Jurkat tox 60K inactive, E coli WT exp inactive, tolC growth inh inactive, HUVEC inhibit 7.3 and Fibroblast inh inactive.
`O=C(CCc1ccccc1)NNC(=S)NC(=O)c1ccccc1` gave E coli WT exp 63.
